From PubChem BioAssay
Compounds with a hit are over-represented: about 1.3% of the library has one in this group of screens.
NR2E3 ag-1: activates human NR2E3 receptor; CHO-S Gal4-NCOR/VP16-NR2E3 two-hybrid, luciferase; inhibition of corepressor binding, % at 3.98 µM; 360,000 compounds, 0.35% hits; AID 602229;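 active = inhibition above the mean of all tested compounds plus 3 SD, cut at about 70% in these data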;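 note: 0% = DMSO with NR2E3 transfected cells and 100% = cells lacking NR2E3 construct; higher means lower luciferase signal from less NR2E3 corepressor binding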
Target sequence (Q9Y5X4 whole entry, looked up, the tested form may be a part): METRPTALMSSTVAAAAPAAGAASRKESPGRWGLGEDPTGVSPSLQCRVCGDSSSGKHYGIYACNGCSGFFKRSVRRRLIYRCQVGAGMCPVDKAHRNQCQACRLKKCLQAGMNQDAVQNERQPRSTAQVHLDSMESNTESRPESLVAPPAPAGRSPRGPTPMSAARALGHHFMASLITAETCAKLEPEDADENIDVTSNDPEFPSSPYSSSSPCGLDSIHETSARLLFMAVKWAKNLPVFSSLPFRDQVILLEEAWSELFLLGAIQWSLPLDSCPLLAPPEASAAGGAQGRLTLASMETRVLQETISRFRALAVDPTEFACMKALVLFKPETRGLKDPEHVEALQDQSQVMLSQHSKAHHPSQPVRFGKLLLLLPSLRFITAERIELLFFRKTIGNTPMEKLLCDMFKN
NR2E3 ag-2: agonists of human nuclear receptor NR2E3. Q9Y5X4. 320,000 compounds, 0.12% hits. inhibition of corepressor binding, % at 4.78 µM. GST-NR2E3/biotin-RetCOR TR-FRET, 1536-well;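 active = percent inhibition above the cutoff of mean plus 3 SD of all tested compounds, set per screening campaign, cut at about 20% in these data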;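 note: 0% = DMSO wells and 100% = biotin wells as full block of FRET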
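System: GST-NR2E3 and biotin-RetCOR proteins; probe or stimulus: 7 nM biotin-RetCOR; doses: compound at 4.8 µM, single dose; schedule: Compound–protein incubation for 5 h at 4 °C; detection: time-resolved FRET; read-out: percent inhibition; controls: biotin wells as high control, 0.6% DMSO wells as low control; format: 1536-well plates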
JMJD2C inh: inhibitors of human GASC-1 (JMJD2C) demethylase; GST-JMJD2C(1-420) H3K9me3 demethylation, DELFIA europium; inhibition, % at 2.35 µM; 330,000 compounds, 0.069% hits;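 active = more than half of a compound's replicate wells show inhibition beyond 50%, single wells judged on their own value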;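 note: signal counts dimethyl H3K9 product captured on neutravidin plate; 0% = median of DMSO wells and 100% = 0.3 times that DMSO median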
EP2 mod: EP2 receptor (human) modulation. P43116. EP2-expressing cells, cAMP HTRF FRET, PGE2 co-stimulation. induction, % at 25 µM. 260,000 compounds, 0.83% hits. AID 940;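 active = compounds whose cAMP rise, as percent of the full-agonist control response, exceeds 60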;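 note: rat C6 glioma line stably carrying human EP2 under a CMV promoter; the protocol text gives 20 µM as final concentration; 100% = response of wells given 1 µM PGE2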
Furin inh: inhibitors of human furin | P09958 | purified furin, fluorogenic substrate cleavage | inhibition, % at 20 µM or 30 µM | 220,000 compounds, 0.061% hits; in the data active = inhibition above about 25%
PGE2 EP2 inh: inhibitors of human EP2 prostaglandin E2 receptor. inhibition, % at 25 µM. AID 1422. 260,000 compounds, 0.52% hits. C6 glioma cells expressing human EP2, cAMP TR-FRET; cells stimulated with saturating PGE2. P43116;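 active = percent inhibition above 40 after rounding to a whole number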;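 note: rat C6 glioma host cells with rolipram phosphodiesterase inhibitor present; the protocol text gives 20 µM as final concentration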
NR2E3 ag confirm: NR2E3 agonism confirmed in two-hybrid assay. inhibition, % at 3.98 µM. CHO-S mammalian two-hybrid NR2E3-NCOR, luciferase luminescence. 2,300 compounds, 51% hits. shares compounds with NR2E3 ag-1;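 active = average inhibition above a cutoff equal to the mean inhibition of all tested compounds plus one SD, cut at about 70% in these data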;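 note: 0% = DMSO in NR2E3 cells and 100% = DMSO in cells lacking NR2E3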
GAL4-VP16 luc: counter-screen for NR2E3 agonists: GAL4-VP16 reporter inhibitors; shares compounds with NR2E3 ag-1; CHO-S GAL4-VP16 luciferase reporter, luminescence; inhibition, % at 3.98 µM; 2,300 compounds, 29% hits;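 active = mean inhibition above a cutoff equal to the average over all tested compounds plus one standard deviation, cut at about 70% in these data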;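 note: luciferase from a UAS reporter driven by GAL4-VP16 transactivation; 0% = DMSO with VP16-transfected cells and 100% = DMSO with cells lacking VP16; higher means less reporter light so more repression of VP16 activity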
* hit, by the source's call.

For Clc1ccc2c(NCc3ccco3)ncnc2c1 the results were NR2E3 ag-1 54, NR2E3 ag-2 1, JMJD2C inh -2, EP2 mod -12, Furin inh -15, PGE2 EP2 inh 9, NR2E3 ag confirm 45 and GAL4-VP16 luc 43.
Screening c1csc(CCNc2ncnc3sc4c(c23)CCC4)c1 returned NR2E3 ag-1 93*, NR2E3 ag-2 0, JMJD2C inh -1, EP2 mod -29, Furin inh -6, PGE2 EP2 inh 11, NR2E3 ag confirm 98* and GAL4-VP16 luc 87*.
`Cc1ccccc1OCC(O)Cn1c(NCCN)nc2c1c(=O)n(C)c(=O)n2C` (stereo unspecified) gave EP2 mod -33 and PGE2 EP2 inh 11.
`O=C(NNc1c([N+](=O)[O-])cc(C(F)(F)F)cc1[N+](=O)[O-])c1ccco1` gave NR2E3 ag-1 61, NR2E3 ag-2 -4, JMJD2C inh 8, NR2E3 ag confirm 69 and GAL4-VP16 luc 57.
`CN1CCc2c(sc(NC(=O)c3ccc([N+](=O)[O-])o3)c2C(N)=O)C1` gave NR2E3 ag-1 57, NR2E3 ag-2 -5, JMJD2C inh 4, NR2E3 ag confirm 49 and GAL4-VP16 luc 40.
Screening Cc1cc(-c2cnc(C)nc2C2CCN(C(=O)c3cccnc3)CC2)on1 returned EP2 mod -3.
Screening COc1ccc(NC(C)=O)cc1S(=O)(=O)Nc1ccccc1C(=O)NCCc1ccccc1 returned NR2E3 ag-1 -76, NR2E3 ag-2 0 and JMJD2C inh -8.
`COCCNC(=O)C1CCN(S(=O)(=O)c2ccc(OC)c(Cl)c2)CC1` gave EP2 mod 23 and PGE2 EP2 inh 16.
`CC(=O)Nc1ccc(NC(=O)COC(=O)C2(c3ccc(Cl)cc3)CCCC2)cc1` gave NR2E3 ag-1 -25, NR2E3 ag-2 0, JMJD2C inh -1, EP2 mod -64, Furin inh -20 and PGE2 EP2 inh 10.
`Cc1ccc(S(=O)(=O)N2[C@@H](c3ccc(Cl)cc3)C(C(=O)O)=CC[C@H]2c2ccc(C(C)C)cc2)cc1` gave NR2E3 ag-1 70, NR2E3 ag-2 1, JMJD2C inh -58, NR2E3 ag confirm 87* and GAL4-VP16 luc 48.
COC(=O)c1c(NC(=O)C(C)C)sc(C(=O)Nc2ccccc2F)c1C was read as EP2 mod -18 and PGE2 EP2 inh 12.
`NC(=O)CC(NC(=O)c1ccccc1)c1ccc(NCc2ccc(F)c(F)c2)c([N+](=O)[O-])c1` (stereo unspecified) gave NR2E3 ag-1 -6, NR2E3 ag-2 2 and JMJD2C inh 3.
For CCCOC(=O)CN1C(=O)c2ccc(C(=O)OCCC)cc2C1=O the results were NR2E3 ag-1 8, NR2E3 ag-2 2, JMJD2C inh -7, EP2 mod 12, Furin inh -14 and PGE2 EP2 inh -2.
Screening O=C(Nc1c(C(=O)N2CCCC2)cnn1-c1ccccc1)c1cccc(F)c1 returned NR2E3 ag-1 1, NR2E3 ag-2 -1, JMJD2C inh -7, EP2 mod -24, Furin inh -8 and PGE2 EP2 inh 6.
Screening CCOC(=O)C1CCN(C(=O)C2CCCN(S(=O)(=O)c3ccc(OCC)c(Cl)c3)C2)CC1 (stereo unspecified) returned NR2E3 ag-1 70, NR2E3 ag-2 -2, JMJD2C inh 98, NR2E3 ag confirm 21 and GAL4-VP16 luc 51.
CCC1Sc2ccc(S(=O)(=O)Nc3ccc(OC)cc3)cc2NC1=O (stereo unspecified) was read as NR2E3 ag-1 60, NR2E3 ag-2 4, JMJD2C inh -28, NR2E3 ag confirm 45 and GAL4-VP16 luc 52.
For Cc1ccc(OCc2ccc(C(=O)Nc3c(C)nn(Cc4c(F)c(F)c(F)c(F)c4F)c3C)o2)c([N+](=O)[O-])c1 the results were NR2E3 ag-1 51, NR2E3 ag-2 -3, JMJD2C inh 6, EP2 mod -6, Furin inh 6, PGE2 EP2 inh 4, NR2E3 ag confirm 40 and GAL4-VP16 luc 53.
Screening CN(C)c1ccc(C(=C2C=CC(=[N+](C)C)C=C2)c2ccc(N(C)C)cc2)cc1 returned EP2 mod -73 and PGE2 EP2 inh 29.
For Cc1cccc(C)c1OCc1cc(C(=O)N2CCN(C3CCCC3)CC2)no1 the results were NR2E3 ag-1 -59, NR2E3 ag-2 9 and JMJD2C inh 6.
For O=C(Nc1nc(-c2ccccn2)cs1)c1ccc(Cl)s1 the results were NR2E3 ag-1 11, NR2E3 ag-2 2, JMJD2C inh 2, EP2 mod -36, Furin inh -17 and PGE2 EP2 inh 24.
COC(=O)c1cccc(NC(=O)CSc2nc3c(c(=O)n(C)c(=O)n3C)n2C)c1 was read as EP2 mod 6 and PGE2 EP2 inh 5.
For Cc1cccc(C)c1NC(=O)CSc1n[nH]c(-c2ccncc2)n1 the results were EP2 mod 7 and PGE2 EP2 inh 7.
`Cc1nc(NCCc2ccc(S(N)(=O)=O)cc2)c2c(C)c(C)sc2n1` gave NR2E3 ag-1 66, NR2E3 ag-2 -3, JMJD2C inh -35, EP2 mod -3, Furin inh -13, PGE2 EP2 inh 16, NR2E3 ag confirm 73* and GAL4-VP16 luc 65.
Cc1nc2c(-c3ccc(Cl)cc3)c(C)[nH]n2c(=O)c1Cc1ccccc1 was read as NR2E3 ag-1 88*, NR2E3 ag-2 1, JMJD2C inh -1, EP2 mod -37, Furin inh -16, PGE2 EP2 inh 7, NR2E3 ag confirm 99* and GAL4-VP16 luc 57.
`CC(/C=C1\SC(=S)N(c2ccc(C(=O)O)cc2)C1=O)=C\c1ccccc1` gave NR2E3 ag-1 5, NR2E3 ag-2 4, JMJD2C inh 3, EP2 mod 14, Furin inh 11 and PGE2 EP2 inh 5.
Screening COCCn1nnnc1CN(Cc1cc2cc(OC)ccc2[nH]c1=O)C1CCCC1 returned EP2 mod -25 and PGE2 EP2 inh 12.
CCc1ccc(OCCCC(=O)Nc2nnc(CC)s2)cc1 was read as EP2 mod 0 and PGE2 EP2 inh 4.
For CCc1ccc(CN(C)C(=O)c2cc(COc3c(F)cccc3F)on2)cc1 the results were NR2E3 ag-1 -24, NR2E3 ag-2 2, JMJD2C inh 0, EP2 mod 19, Furin inh -10 and PGE2 EP2 inh 4.
